Laboratory results published in ChEMBL document CHEMBL3872215, “Optimization and biological evaluation of aminopyrimidine-based IκB kinase β inhibitors with potent anti-inflammatory effects” (Eur J Med Chem, 2016).
Active and inactive are the calls of the source. No cut-off for these calls is given here.

Legend:
[1] = molecular target: T1, Inhibitor of nuclear factor kappa-B kinase subunit beta (Homo sapiens, UniProt O14920); experiment: Inhibition of IKKbeta (unknown origin)
T1 sequence (O14920 whole entry): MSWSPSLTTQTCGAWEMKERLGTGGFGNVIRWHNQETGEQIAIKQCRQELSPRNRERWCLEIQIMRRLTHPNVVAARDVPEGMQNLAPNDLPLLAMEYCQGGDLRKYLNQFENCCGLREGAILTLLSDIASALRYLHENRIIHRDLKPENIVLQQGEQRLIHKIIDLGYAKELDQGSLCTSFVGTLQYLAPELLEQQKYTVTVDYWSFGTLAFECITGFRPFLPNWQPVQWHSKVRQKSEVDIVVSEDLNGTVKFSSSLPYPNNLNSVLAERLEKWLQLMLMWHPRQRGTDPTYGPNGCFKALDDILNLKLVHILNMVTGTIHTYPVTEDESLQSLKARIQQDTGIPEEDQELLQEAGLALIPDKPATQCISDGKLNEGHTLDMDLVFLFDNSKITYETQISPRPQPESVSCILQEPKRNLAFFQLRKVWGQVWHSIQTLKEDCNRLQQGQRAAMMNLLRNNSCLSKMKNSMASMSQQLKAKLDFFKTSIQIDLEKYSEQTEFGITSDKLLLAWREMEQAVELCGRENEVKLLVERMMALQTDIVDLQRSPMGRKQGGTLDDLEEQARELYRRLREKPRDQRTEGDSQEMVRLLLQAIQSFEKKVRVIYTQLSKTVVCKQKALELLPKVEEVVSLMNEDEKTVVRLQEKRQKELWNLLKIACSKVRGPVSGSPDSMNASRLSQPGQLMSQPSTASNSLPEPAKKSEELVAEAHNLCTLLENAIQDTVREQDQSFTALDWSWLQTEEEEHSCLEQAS

RAW264.7 [2] = experiment: Antiinflammatory activity against mouse RAW264.7 cells assessed as inhibition of LPS induced nitrite accumulation at 1 to 5 uM preincubated for 6 hrs followed by LPS challenge measured after 18 hrs by Griess reagent based assay; format: functional, cell-based
Outline: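 Cells seeded at 1 × 10^5 cells/ml and grown 24 h, then pretreated 6 h with compound at 1, 2 or 5 µM. LPS 100 ng/ml added for a further 18 h. NO production read as nitrite in the culture medium and compared with the negative control.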

RAW264.7 [3] = experiment: Antiinflammatory activity against mouse RAW264.7 cells assessed as inhibition of LPS induced nitric oxide synthase synthesis preincubated for 6 hrs followed by LPS challenge by western blot method; format: functional, cell-based
RAW264.7 [4] = experiment: Antiinflammatory activity against mouse RAW264.7 cells assessed as inhibition of LPS induced IL-1alpha production at 5 uM preincubated for 6 hrs followed by LPS challenge measured after 18 hrs; format: functional, cell-based
Outline: (§1)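 Cells cultured in DMEM with 10% FBS and 1% penicillin/streptomycin, pretreated 6 h with compound at 5 µM, then LPS 100 ng/ml for 18 h. Lysates mixed with antibody cocktail and incubated overnight on a blocked mouse cytokine array membrane, then streptavidin-HRP with chemiluminescent detection. Relative protein expression taken from densitometry of scanned images.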

RAW264.7 [5] = experiment: Antiinflammatory activity against mouse RAW264.7 cells assessed as inhibition of LPS induced SiCAM-1 production at 5 uM preincubated for 6 hrs followed by LPS challenge measured after 18 hrs; format: functional, cell-based; outline: as §1
RAW264.7 [6] = experiment: Antiinflammatory activity against mouse RAW264.7 cells assessed as inhibition of LPS induced TIMP-1 production at 5 uM preincubated for 6 hrs followed by LPS challenge measured after 18 hrs; format: functional, cell-based; outline: as §1
RAW264.7 [7] = experiment: Antiinflammatory activity against mouse RAW264.7 cells assessed as inhibition of LPS induced I-TAC production at 5 uM preincubated for 6 hrs followed by LPS challenge measured after 18 hrs; format: functional, cell-based; outline: as §1
RAW264.7 [8] = experiment: Antiinflammatory activity against mouse RAW264.7 cells assessed as inhibition of LPS induced IL-6 production preincubated for 6 hrs followed by LPS challenge measured after 18 hrs by ELISA method; format: functional, cell-based
Outline: (§2)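 Cells plated at 4 × 10^5 per well and left to attach overnight, then pretreated 6 h with compound (1, 2 and 5 µM) before LPS 100 ng/ml for 18 h. IL-6 and TNF-α measured in cell-free supernatants with a mouse ELISA kit, following the kit instructions.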

RAW264.7 [9] = experiment: Antiinflammatory activity against mouse RAW264.7 cells assessed as inhibition of LPS induced TNF-alpha production preincubated for 6 hrs followed by LPS challenge measured after 18 hrs by ELISA method; format: functional, cell-based; outline: as §2
[10] = molecular target: T2, Inhibitor of nuclear factor kappa-B kinase subunit beta (Mus musculus) (UniProt O88351); experiment: Inhibition of LPS-induced IKKbeta-mediated NF-kappa-B p65 phosphorylation in mouse RAW264.7 cells preincubated for 6 hrs followed by LPS challenge measured after 30 mins by ELISA method; format: cell-based
T2 sequence (whole entry): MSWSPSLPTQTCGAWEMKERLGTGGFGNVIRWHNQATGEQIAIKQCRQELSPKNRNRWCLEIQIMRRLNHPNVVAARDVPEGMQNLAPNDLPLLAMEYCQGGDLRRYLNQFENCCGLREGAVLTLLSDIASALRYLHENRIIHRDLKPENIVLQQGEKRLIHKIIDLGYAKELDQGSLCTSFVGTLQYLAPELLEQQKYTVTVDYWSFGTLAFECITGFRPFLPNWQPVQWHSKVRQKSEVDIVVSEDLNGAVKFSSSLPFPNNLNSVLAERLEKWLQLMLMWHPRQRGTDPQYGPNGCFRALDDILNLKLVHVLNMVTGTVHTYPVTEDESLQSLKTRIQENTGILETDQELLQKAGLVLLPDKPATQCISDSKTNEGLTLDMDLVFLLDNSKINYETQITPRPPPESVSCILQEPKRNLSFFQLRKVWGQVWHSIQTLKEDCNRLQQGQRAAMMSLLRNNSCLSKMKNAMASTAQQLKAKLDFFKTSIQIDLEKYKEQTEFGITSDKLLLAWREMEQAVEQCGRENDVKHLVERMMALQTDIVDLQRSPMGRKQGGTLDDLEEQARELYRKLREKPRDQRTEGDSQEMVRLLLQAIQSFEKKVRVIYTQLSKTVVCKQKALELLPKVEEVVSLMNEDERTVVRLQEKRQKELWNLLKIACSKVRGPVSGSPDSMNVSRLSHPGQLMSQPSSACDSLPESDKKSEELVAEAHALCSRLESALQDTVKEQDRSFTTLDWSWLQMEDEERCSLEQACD
Outline: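 Cells exposed 6 h to compound at 1, 2 and 5 µM, then LPS 100 ng/ml for 30 min. Cytoplasmic phospho-NF-κB p65 measured with an ELISA kit, following the kit instructions.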

[11] = molecular target: T2, Inhibitor of nuclear factor kappa-B kinase subunit beta (Mus musculus); experiment: Inhibition of LPS induced IKKbeta-mediated NF-kappa-B p65 nuclear translocation in mouse RAW264.7 cells at 5 uM preincubated for 6 hrs followed by LPS challenge measured after 30 mins by DAPI staining based confocal laser scanning microscopic method; format: cell-based
Outline: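 Pretreatment 6 h with 5 µM compound, then LPS 100 ng/ml for 30 min. Cells fixed in acetone:methanol 1:1 for 10 min, blocked 1 h at room temperature, and incubated overnight at 4 °C with p-NF-κB antibody (1:50). RITC secondary (1:100) applied 1 h, nuclei stained with DAPI, and slides imaged by confocal laser scanning microscopy.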

[12] = molecular target: T2, Inhibitor of nuclear factor kappa-B kinase subunit beta (Mus musculus); experiment: Inhibition of LPS-induced IKKbeta phosphorylation in mouse RAW264.7 cells preincubated for 6 hrs followed by LPS challenge measured after 30 mins by Western blot method
[13] = molecular target: T2, Inhibitor of nuclear factor kappa-B kinase subunit beta (Mus musculus); experiment: Inhibition of LPS-induced IKKbeta-mediated IkappaB-alpha phosphorylation in mouse RAW264.7 cells preincubated for 6 hrs followed by LPS challenge measured after 30 mins by Western blot method
[14] = Lipophilicity, logD of the compound at pH 7.4; format: physicochemical; conditions: buffer

SMILES | IC50 [1] [nM] | other results
Nc1ccccc1Oc1ccc(-c2ccnc(Nc3ccccc3)n2)cc1 | 11800 | –
Nc1ccc(-c2ccnc(Nc3ccc(S(N)(=O)=O)cc3)n2)cc1 | 41 | inhibition (RAW264.7 [2]): Active; inhibition (RAW264.7 [3]): Dose-dependent effect; inhibition (RAW264.7 [4]): Active; inhibition (RAW264.7 [5]): Active; inhibition (RAW264.7 [6]): Active; inhibition (RAW264.7 [7]): Active; inhibition (RAW264.7 [8]): Dose-dependent effect; inhibition (RAW264.7 [9]): Dose-dependent effect; inhibition [10]: Dose-dependent effect; inhibition [11]: Active; inhibition [12]: Dose-dependent effect; inhibition [13]: Dose-dependent effect
N#Cc1ccc(-c2ccnc(Nc3ccc(S(=O)(=O)NCCO)cc3)n2)cc1 | 111 | –
CCOC(=O)Nc1ccc(Nc2nccc(-c3ccc(Oc4ccccc4[N+](=O)[O-])cc3)n2)cc1 | > 20000 | –
Nc1ccccc1Oc1ccc(-c2ccnc(Nc3ccc(S(=O)(=O)Nc4nccs4)cc3)n2)cc1 | 1100 | –
Nc1ccccc1Oc1ccc(-c2ccnc(Nc3cccc(S(N)(=O)=O)c3)n2)cc1 | 1600 | –
Nc1ccc(-c2ccnc(Nc3ccc(S(=O)(=O)NCCO)cc3)n2)cc1 | 53 | logD [14]: 0.58; inhibition (RAW264.7 [2]): Active
CN(C)CCOc1ccc(-c2ccnc(Nc3ccc(S(N)(=O)=O)cc3)n2)cc1 | 79 | inhibition (RAW264.7 [2]): Active
NS(=O)(=O)c1ccc(Nc2nccc(-c3ccc(Cl)cc3)n2)cc1 | 19 | –
COC(=O)Nc1ccc(Nc2nccc(-c3ccc(Oc4ccccc4[N+](=O)[O-])cc3)n2)cc1 | > 20000 | –
CC(C)(C)OC(=O)NCCOc1ccc(-c2ccnc(Nc3ccc(S(N)(=O)=O)cc3)n2)cc1 | 138 | –
N#Cc1cccc(-c2ccnc(Nc3ccc(S(=O)(=O)NCCO)cc3)n2)c1 | 190 | logD [14]: 1.49; inhibition (RAW264.7 [2]): Active
CS(=O)(=O)Nc1ccc(Nc2nccc(-c3ccc(Oc4ccccc4[N+](=O)[O-])cc3)n2)cc1 | 320 | –
Nc1ccccc1Oc1ccc(-c2ccnc(Nc3ccc4ncsc4c3)n2)cc1 | 4600 | –
N#Cc1ccc(-c2ccnc(Nc3ccc(S(N)(=O)=O)cc3)n2)cc1 | 58 | logD [14]: 3.81
NCCOc1ccc(-c2ccnc(Nc3ccc(S(N)(=O)=O)cc3)n2)cc1 | 65 | logD [14]: 1.39; inhibition (RAW264.7 [2]): Active
NS(=O)(=O)c1ccc(Nc2nccc(-c3ccc(Oc4ccccc4)cc3)n2)cc1 | 1520 | –
CNS(=O)(=O)c1ccc(Nc2nccc(-c3ccc(Oc4ccccc4[N+](=O)[O-])cc3)n2)cc1 | 1100 | –
NS(=O)(=O)c1ccc(Nc2nccc(-c3ccc(Oc4ccccc4[N+](=O)[O-])cc3)n2)cc1 | 34 | –

Further lines, with some results ahead:

IC50 [1] [nM] | SMILES | other results
34100 | Nc1ccccc1Oc1ccc(-c2ccnc(Nc3ccc(Cl)cc3)n2)cc1 | –
> 50000 | Cc1ccc(Nc2nccc(-c3ccc(Oc4ccccc4N)cc3)n2)cc1 | –
28700 | CN(C)c1ccc(Nc2nccc(-c3ccc(Oc4ccccc4N)cc3)n2)cc1 | –
14200 | NC(=O)c1ccc(Nc2nccc(-c3ccc(Oc4ccccc4N)cc3)n2)cc1 | –
8100 | CC(=O)c1ccc(Nc2nccc(-c3ccc(Oc4ccccc4N)cc3)n2)cc1 | –
6200 | N#Cc1ccc(Nc2nccc(-c3ccc(Oc4ccccc4N)cc3)n2)cc1 | –
12000 | COc1ccc(Nc2nccc(-c3ccc(Oc4ccccc4N)cc3)n2)cc1 | –
2700 | CS(=O)(=O)c1ccc(Nc2nccc(-c3ccc(Oc4ccccc4N)cc3)n2)cc1 | –
97 | Nc1ccccc1Oc1ccc(-c2ccnc(Nc3ccc(S(N)(=O)=O)cc3)n2)cc1 | logD [14]: 3.29
4200 | CC(=O)Nc1ccc(Nc2nccc(-c3ccc(Oc4ccccc4N)cc3)n2)cc1 | –
